Activity data for three compounds are collected here from ChEMBL document CHEMBL1817556, “Substituted lactam and cyclic azahemiacetals modulate Pseudomonas aeruginosa quorum sensing” (Bioorg Med Chem, 2011).

The target in assay [1] is T1, Acyl-homoserine-lactone synthase (Pseudomonas aeruginosa (strain ATCC 15692 / PAO1 / 1C / PRS 101 / LMG12228)) (UniProt P33883).
T1 sequence (whole entry): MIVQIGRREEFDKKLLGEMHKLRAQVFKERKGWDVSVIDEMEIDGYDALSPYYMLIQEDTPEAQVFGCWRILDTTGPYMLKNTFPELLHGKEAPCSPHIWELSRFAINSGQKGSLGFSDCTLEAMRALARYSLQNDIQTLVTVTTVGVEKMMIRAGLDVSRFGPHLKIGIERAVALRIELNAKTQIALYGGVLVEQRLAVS
Put plainly: Modulation of Pseudomonas aeruginosa lacZ-fused lasI expressed in Escherichia coli DH5alpha co-expressing pBAD-lasR assessed as 3-oxo-C12-AHL-induced effect at 0.61 mM after 3 hrs by beta-galactosidase assay relative to control. A digest of the protocol:
(§1)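 E. coli DH5α carrying pSC11 (PlasI-lacZ translational fusion) and pJN105L (PBAD-lasR) was grown overnight in LB with ampicillin (100 μg/ml) and gentamicin (15 μg/ml), then diluted to OD600 0.150. Arabinose (0.2% w/v), 3-oxo-C12-AHL (2 μM) and test compound or DMSO were added. Cultures were shaken 3 h at 37 °C. β-Galactosidase activity was read in Miller units and expressed as % of the solvent sample. Triplicates per biological replicate, repeated at least twice; paired two-tailed t-test.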

Assay [2] has as its target 3-(3-hydroxydecanoyloxy)decanoate synthase (Pseudomonas aeruginosa (strain ATCC 15692 / PAO1 / 1C / PRS 101 / LMG12228)) (UniProt Q51559). Put plainly: Modulation of Pseudomonas aeruginosa lacZ-fused rhlA expressed in Escherichia coli DH5alpha co-expressing Ptac-rhlR assessed as C4-AHL-induced effect at 0.81 mM after 4 hrs by beta-galactosidase assay relative to control. An outline of the steps: (§2)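 E. coli DH5α carrying pECP61.5 (Ptac-rhlR, PrhlA-lacZ), grown overnight in LB with ampicillin 100 μg/ml and diluted to OD600 0.150. At OD600 1.0, 1 mM IPTG, 2 μM C4-HSL and compound or DMSO were added. Cultures were shaken 4 h at 37 °C, then β-galactosidase was read in Miller units. Activity is % of solvent sample, from triplicates per biological replicate, with at least two repeats.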

Assay [3] has the same target. Put plainly: Modulation of Pseudomonas aeruginosa lacZ-fused rhlA expressed in Escherichia coli DH5alpha co-expressing Ptac-rhlR assessed as C4-AHL-induced effect at 0.20 mM after 4 hrs by beta-galactosidase assay relative to control. An outline of the steps:
(§3)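 rhl reporter: E. coli DH5α carrying pECP61.5 (Ptac-rhlR, PrhlA-lacZ) was grown overnight in LB with ampicillin (100 μg/ml) only, then diluted to OD600 0.150. It was induced with 1 mM IPTG, and 2 μM C4-HSL plus compound or DMSO were added at OD600 1.0. Cultures were shaken 4 h at 37 °C. β-Galactosidase activity was read in Miller units as % of the solvent sample. Triplicates per biological replicate, at least two repeats; paired two-tailed t-test.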

The target of assay [4] is T1, Acyl-homoserine-lactone synthase (Pseudomonas aeruginosa (strain ATCC 15692 / PAO1 / 1C / PRS 101 / LMG12228)). Put plainly: Modulation of Pseudomonas aeruginosa lacZ-fused lasI expressed in Escherichia coli DH5alpha co-expressing pBAD-lasR assessed as 3-oxo-C12-AHL-induced effect at 0.20 mM after 3 hrs by beta-galactosidase assay relative to control. A digest of the protocol: as §1

For assay [5] the target is unchanged. Put plainly: Modulation of Pseudomonas aeruginosa lacZ-fused lasI expressed in Escherichia coli DH5alpha co-expressing pBAD-lasR assessed as 3-oxo-C12-AHL-induced effect at 0.40 mM after 3 hrs by beta-galactosidase assay relative to control. A digest of the protocol: as §1
The target in assay [6] is 3-(3-hydroxydecanoyloxy)decanoate synthase (Pseudomonas aeruginosa (strain ATCC 15692 / PAO1 / 1C / PRS 101 / LMG12228)) (UniProt Q51559). Put plainly: Modulation of Pseudomonas aeruginosa lacZ-fused rhlA expressed in Escherichia coli DH5alpha co-expressing Ptac-rhlR assessed as C4-AHL-induced effect at 0.40 mM after 4 hrs by beta-galactosidase assay relative to control. A digest of the protocol: as §3

The target of assay [7] is T1, Acyl-homoserine-lactone synthase (Pseudomonas aeruginosa (strain ATCC 15692 / PAO1 / 1C / PRS 101 / LMG12228)). Put plainly: Modulation of Pseudomonas aeruginosa lacZ-fused lasI expressed in Escherichia coli DH5alpha co-expressing pBAD-lasR assessed as 3-oxo-C12-AHL-induced effect at 0.81 mM after 3 hrs by beta-galactosidase assay relative to control. An outline of the steps:
as §1

In assay [8] the target is 3-(3-hydroxydecanoyloxy)decanoate synthase (Pseudomonas aeruginosa (strain ATCC 15692 / PAO1 / 1C / PRS 101 / LMG12228)) (UniProt Q51559). Put plainly: Modulation of Pseudomonas aeruginosa lacZ-fused rhlA expressed in Escherichia coli DH5alpha co-expressing Ptac-rhlR assessed as C4-AHL-induced effect at 0.61 mM after 4 hrs by beta-galactosidase assay relative to control. A digest of the protocol:
as §2

Assay [9] has the same target. Put plainly: Modulation of Pseudomonas aeruginosa lacZ-fused rhlA expressed in Escherichia coli DH5alpha co-expressing Ptac-rhlR assessed as C4-AHL-induced effect at 0.19 mM after 4 hrs by beta-galactosidase assay relative to control. An outline of the steps:
as §3

The target in assay [10] is T1, Acyl-homoserine-lactone synthase (Pseudomonas aeruginosa (strain ATCC 15692 / PAO1 / 1C / PRS 101 / LMG12228)). Put plainly: Modulation of Pseudomonas aeruginosa lacZ-fused lasI expressed in Escherichia coli DH5alpha co-expressing pBAD-lasR assessed as 3-oxo-C12-AHL-induced effect at 0.77 mM after 3 hrs by beta-galactosidase assay relative to control. An outline of the steps: as §1

For assay [11] the target is unchanged. Put plainly: Modulation of Pseudomonas aeruginosa lacZ-fused lasI expressed in Escherichia coli DH5alpha co-expressing pBAD-lasR assessed as 3-oxo-C12-AHL-induced effect at 0.19 mM after 3 hrs by beta-galactosidase assay relative to control. An outline of the steps: as §1
For assay [12], the target named is 3-(3-hydroxydecanoyloxy)decanoate synthase (Pseudomonas aeruginosa (strain ATCC 15692 / PAO1 / 1C / PRS 101 / LMG12228)) (UniProt Q51559). Put plainly: Modulation of Pseudomonas aeruginosa lacZ-fused rhlA expressed in Escherichia coli DH5alpha co-expressing Ptac-rhlR assessed as C4-AHL-induced effect at 0.39 mM after 4 hrs by beta-galactosidase assay relative to control. An outline of the steps: as §3

The target in assay [13] is T1, Acyl-homoserine-lactone synthase (Pseudomonas aeruginosa (strain ATCC 15692 / PAO1 / 1C / PRS 101 / LMG12228)). Put plainly: Modulation of Pseudomonas aeruginosa lacZ-fused lasI expressed in Escherichia coli DH5alpha co-expressing pBAD-lasR assessed as 3-oxo-C12-AHL-induced effect at 0.58 mM after 3 hrs by beta-galactosidase assay relative to control. A digest of the protocol:
as §1

Assay [14] shares this target. Put plainly: Modulation of Pseudomonas aeruginosa lacZ-fused lasI expressed in Escherichia coli DH5alpha co-expressing pBAD-lasR assessed as 3-oxo-C12-AHL-induced effect at 0.39 mM after 3 hrs by beta-galactosidase assay relative to control. A digest of the protocol:
as §1

Assay [15] has as its target 3-(3-hydroxydecanoyloxy)decanoate synthase (Pseudomonas aeruginosa (strain ATCC 15692 / PAO1 / 1C / PRS 101 / LMG12228)) (UniProt Q51559). Put plainly: Modulation of Pseudomonas aeruginosa lacZ-fused rhlA expressed in Escherichia coli DH5alpha co-expressing Ptac-rhlR assessed as C4-AHL-induced effect at 0.58 mM after 4 hrs by beta-galactosidase assay relative to control. An outline of the steps:
as §2

The target is the same in assay [16]. Put plainly: Modulation of Pseudomonas aeruginosa lacZ-fused rhlA expressed in Escherichia coli DH5alpha co-expressing Ptac-rhlR assessed as C4-AHL-induced effect at 0.77 mM after 4 hrs by beta-galactosidase assay relative to control. An outline of the steps:
as §2

The target is the same in assay [17]. Put plainly: Modulation of Pseudomonas aeruginosa lacZ-fused rhlA expressed in Escherichia coli DH5alpha co-expressing Ptac-rhlR assessed as C4-AHL-induced effect at 0.86 mM after 4 hrs by beta-galactosidase assay relative to control. An outline of the steps:
as §2

In assay [18] the target is T1, Acyl-homoserine-lactone synthase (Pseudomonas aeruginosa (strain ATCC 15692 / PAO1 / 1C / PRS 101 / LMG12228)). Put plainly: Modulation of Pseudomonas aeruginosa lacZ-fused lasI expressed in Escherichia coli DH5alpha co-expressing pBAD-lasR at 0.29 to 0.86 mM after 3 hrs by beta-galactosidase assay relative to control. A digest of the protocol:
as §1

Assay [19] concerns the target 3-(3-hydroxydecanoyloxy)decanoate synthase (Pseudomonas aeruginosa (strain ATCC 15692 / PAO1 / 1C / PRS 101 / LMG12228)) (UniProt Q51559). Put plainly: Modulation of Pseudomonas aeruginosa lacZ-fused rhlA expressed in Escherichia coli DH5alpha co-expressing Ptac-rhlR assessed as C4-AHL-induced effect at 0.29 mM after 4 hrs by beta-galactosidase assay relative to control. A digest of the protocol:
as §3

Assay [20] has the same target. Put plainly: Modulation of Pseudomonas aeruginosa lacZ-fused rhlA expressed in Escherichia coli DH5alpha co-expressing Ptac-rhlR assessed as C4-AHL-induced effect at 1.14 mM after 4 hrs by beta-galactosidase assay relative to control. A digest of the protocol: as §2
Assay [21] addresses T1, Acyl-homoserine-lactone synthase (Pseudomonas aeruginosa (strain ATCC 15692 / PAO1 / 1C / PRS 101 / LMG12228)). Put plainly: Modulation of Pseudomonas aeruginosa lacZ-fused lasI expressed in Escherichia coli DH5alpha co-expressing pBAD-lasR assessed as 3-oxo-C12-AHL-induced effect at 0.86 mM after 3 hrs by beta-galactosidase assay relative to control. An outline of the steps:
as §1

Assay [22] deals with 3-(3-hydroxydecanoyloxy)decanoate synthase (Pseudomonas aeruginosa (strain ATCC 15692 / PAO1 / 1C / PRS 101 / LMG12228)) (UniProt Q51559). Put plainly: Modulation of Pseudomonas aeruginosa lacZ-fused rhlA expressed in Escherichia coli DH5alpha co-expressing Ptac-rhlR assessed as C4-AHL-induced effect at 0.57 mM after 4 hrs by beta-galactosidase assay relative to control. An outline of the steps:
as §3

Assay [23] deals with T1, Acyl-homoserine-lactone synthase (Pseudomonas aeruginosa (strain ATCC 15692 / PAO1 / 1C / PRS 101 / LMG12228)). Put plainly: Modulation of Pseudomonas aeruginosa lacZ-fused lasI expressed in Escherichia coli DH5alpha co-expressing pBAD-lasR assessed as 3-oxo-C12-AHL-induced effect at 0.57 mM after 3 hrs by beta-galactosidase assay relative to control. A digest of the protocol: as §1

Assay [24] shares this target. Put plainly: Modulation of Pseudomonas aeruginosa lacZ-fused lasI expressed in Escherichia coli DH5alpha co-expressing pBAD-lasR assessed as 3-oxo-C12-AHL-induced effect at 0.29 mM after 3 hrs by beta-galactosidase assay relative to control. A digest of the protocol:
as §1

Assay [25] has the same target. Put plainly: Modulation of Pseudomonas aeruginosa lacZ-fused lasI expressed in Escherichia coli DH5alpha co-expressing pBAD-lasR assessed as 3-oxo-C12-AHL-induced effect at 1.14 mM after 3 hrs by beta-galactosidase assay relative to control. An outline of the steps: as §1

Activity calls are given as the source filed them. No cut-off for these calls is given here.

As for `CCCCCCSC[C@H]1NC(=O)[C@H](O)[C@@H]1O`, the Activity stood at 79% in assay [1]; 161% in assay [2]; 132% in [3]; 96% in assay [4]; 78% in assay [5]; 129% in assay [6]. The Activity stood at 68% in [7] and 148% in [8].

Turning to `CCCCCCCCCSC[C@@H]1CCC(O)N1` (mixture of isomers), the Activity in [9] is 93%; in assay [10] it was 47%; in assay [11], 74%; in [12] it was 80%; in [13], 57%; in [14], 65%. Further, the Activity amounted to 100% in [15] and 99% in [16].

For `CCCSC[C@@H]1CCC(O)N1` (mixture of isomers), the Activity was found to be 41% in [17]; 121% in assay [19]; 9% in [20]; 31% in assay [21]; 138% in [22]; 115% in assay [23]. In addition, the Activity is 228% in [24] and 11% in assay [25]. The result in [18] was inactive.
